Results published in ChEMBL document CHEMBL1149907, “Phenolic glycosides from the filamentous fungus Acremonium sp. BCC 14080” (J Nat Prod, 2008).

Legend:
Plasmodium falciparum = assay: Antimalarial activity against Plasmodium falciparum K1 by microculture radioisotope assay; format: functional, organism-based
Summary of the method: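 Radioisotope microculture assay of P. falciparum K1 growth, with dihydroartemisinin as the reference antimalarial. IC50 reported as mean ± SD, n = 3.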

Human alphaherpesvirus 1 = assay: Antiviral activity against HSV1 by colorimetric method; format: functional, organism-based
Summary of the method: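 HSV-1 inhibition read by a colorimetric method, with acyclovir as the reference compound. IC50 reported as mean ± SD, n = 3.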

KB = assay: Cytotoxicity against human KB cells by colorimetric method; format: functional, cell-based
Summary of the method: (§1)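 Colorimetric cytotoxicity read-out, with ellipticine as the reference compound. Cell types: KB (oral human epidermal carcinoma), BC (human breast cancer), NCI-H187 (human small-cell lung cancer) and Vero (African green monkey kidney fibroblast). IC50 reported as mean ± SD, n = 3.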

[1] = Cytotoxicity against human BC cells by colorimetric method; format: functional, cell-based; summary of the method: as §1
NCI-H187 = assay: Cytotoxicity against human NCI-H187 cells by colorimetric method; format: functional, cell-based; summary of the method: as §1
Vero = assay: Cytotoxicity against African green monkey Vero cells by colorimetric method; format: cell-based; details: Chlorocebus sabaeus; summary of the method: as §1

| Compound | IC50 (Plasmodium falciparum) [µM] | IC50 (Human alphaherpesvirus 1) [µM] | IC50 (KB) [µM] | IC50 [1] [µM] | IC50 (NCI-H187) [µM] | IC50 (Vero) [µM] |
| --- | --- | --- | --- | --- | --- | --- |
| CCCCCCCc1cc(O)cc(O[C@@H]2O[C@H](CO)[C@@H](OC)[C@H](O)[C@H]2O)c1 | > 25 | > 100 | > 50 | > 50 | > 50 | > 100 |
| Nc1nc2c(ncn2COCCO)c(=O)[nH]1 [ACYCLOVIR] | – | 10.2 | – | – | – | – |
| Cc1c2ccncc2c(C)c2c1[nH]c1ccccc12 [ELLIPTECINE] | – | – | 1.99 | 0.49 | 1.71 | 10.2 |

Continued, in another order:

| IC50 (Plasmodium falciparum) [µM] | IC50 (Human alphaherpesvirus 1) [µM] | Compound | IC50 (KB) [µM] | IC50 [1] [µM] | IC50 (NCI-H187) [µM] | IC50 (Vero) [µM] |
| --- | --- | --- | --- | --- | --- | --- |
| > 10 | > 50 | CCCCCCCc1cc(O)cc(OC(=O)c2c(CCCCCCC)cc(O)cc2O[C@@H]2O[C@H](CO[C@@H]3O[C@H](CO)[C@H](O)[C@H](O)[C@H]3O)[C@H](O)[C@H](O)[C@H]2O)c1 | > 25 | 20.2 | > 25 | 32.1 |
| > 10 | 7.2 | CCCCCCCc1cc(O)cc(OC(=O)c2c(CCCCCCC)cc(O)cc2O[C@@H]2O[C@H](CO)[C@H](O)[C@H](O)[C@H]2O)c1 | > 25 | 4.4 | 13.9 | 43.2 |
| 9.9 | > 100 | CCCCCCCc1cc(O)cc(OC(=O)c2c(O)cc(O)cc2CCCCCCC)c1 | 13 | 8.8 | 13.6 | 34.3 |
| 0.0039 | – | C[C@H]1[C@@H](O)O[C@@H]2O[C@@]3(C)CC[C@H]4[C@H](C)CC[C@@H]1[C@@]24OO3 [ARTENIMOL] | – | – | – | – |
